Converted amounts (≈) assume the structure as drawn.
Assays:
Pseudomonas aeruginosa = test: Antimicrobial activity against Pseudomonas aeruginosa ATCC 27953 after 24 hrs by agar well diffusion method; format: functional
Summary of the method: (§1)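 Agar well diffusion. Inocula of 100 µL: bacteria 1 × 10^8 CFU/mL on nutrient agar, yeast 1 × 10^6 CFU/mL on Sabouraud dextrose agar, fungi 1 × 10^4 spore/mL on potato dextrose agar. 10 mm wells received 100 µL of compound at 100 mg/mL in DMSO. Bacteria incubated 24 h at 37 °C, fungi 48 h at 28 °C. Controls were DMSO, ciprofloxacin 50 µg/mL and ketoconazole 50 µg/mL. Inhibition zone diameter in mm, scored N.A. to ++++, average of triplicates.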

Bacillus subtilis [1] = test: Antimicrobial activity against Bacillus subtilis ATCC 6633 after 24 hrs by agar well diffusion method; format: functional; summary of the method: as §1
Aspergillus niger = test: Antimicrobial activity against Aspergillus niger after 48 hrs by agar well diffusion method; format: functional; summary of the method: as §1
Priestia megaterium = test: Antimicrobial activity against Bacillus megaterium ATCC 9885 after 24 hrs by agar well diffusion method; format: functional; summary of the method: as §1
Staphylococcus aureus [2] = test: Antimicrobial activity against Staphylococcus aureus ATCC 29213 after 24 hrs by agar well diffusion method; format: functional; summary of the method: as §1
Bacillus subtilis [3] = test: Antimicrobial activity against Bacillus subtilis ATCC 6633 after 24 hrs by two fold serial dilution technique; format: functional; conditions: ATCC 6633, 24 h
Summary of the method: (§2)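 Tested only compounds giving inhibition zones ≥ 16 mm, by two-fold serial dilution in nutrient broth. Final concentrations were […], 175, 87.5, 43.8 and 21.9 µg/mL. Each 5 mL tube received 0.1 mL inoculum of about 1 × 10^8 CFU/mL and was incubated 24 h at 37 °C. MIC was the lowest concentration with no growth.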

Escherichia coli = test: Antimicrobial activity against Escherichia coli ATCC 25922 after 24 hrs by agar well diffusion method; format: functional; summary of the method: as §1
[4] = Antioxidant activity in rat erythrocytes assessed as inhibition of peroxyl radicals-induced hemolysis at 2 mM after 2 hrs; format: functional; conditions: Erythrocyte, read-out: INH
Summary of the method: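 Rat blood from cardiac puncture, heparinized. Erythrocytes were washed three times in 0.15 M NaCl. A 10% suspension in PBS pH 7.4 was mixed with an equal volume of 200 mM AAPH in PBS containing sample, then shaken at 37 °C for 2 h. Mixture diluted with 8 volumes of PBS and centrifuged; supernatant A540 compared with a water-lysed sample for complete hemolysis. L-ascorbic acid was the positive control. Mean ± SD.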

Candida albicans = test: Antimicrobial activity against Candida albicans NRRL Y-477 after 48 hrs by agar well diffusion method; format: functional; summary of the method: as §1
[5] = Cytotoxicity against mouse EAC cells assessed as cell viability using trypan blue staining after 2 hrs by hemocytometer analysis; format: functional, cell-based; conditions: Ehrlich
[6] = Antioxidant activity assessed as ABTS radical scavenging activity at 2 mM; format: functional
Summary of the method: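 ABTS (60 µM, 2 mL) was oxidized with MnO2 (25 mg/mL, 3 mL) in 0.1 M phosphate buffer pH 7, then centrifuged and filtered, with A734 adjusted to about 0.5. 50 µL of 2 mM compound in MeOH/phosphate buffer (1:1) was added. Colour loss expressed as % inhibition. L-ascorbic acid was the standard; blank and negative controls used MeOH/buffer.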

Klebsiella pneumoniae [7] = test: Antimicrobial activity against Klebsiella pneumoniae ATCC 13883 after 24 hrs by agar well diffusion method; format: functional; summary of the method: as §1
Staphylococcus aureus [8] = test: Antimicrobial activity against Staphylococcus aureus ATCC 29213 after 24 hrs by two fold serial dilution technique; format: functional; conditions: ATCC 29213, 24 h; summary of the method: as §2
Klebsiella pneumoniae [9] = test: Antimicrobial activity against Klebsiella pneumoniae ATCC 13883 after 24 hrs by two fold serial dilution technique; format: functional; conditions: ATCC 13883, 24 h; summary of the method: as §2

Row | SMILES | diameter of the inhibition zone (DIZ) (Pseudomonas aeruginosa) | diameter of the inhibition zone (DIZ) (Bacillus subtilis [1]) | diameter of the inhibition zone (DIZ) (Aspergillus niger) | diameter of the inhibition zone (DIZ) (Priestia megaterium) | diameter of the inhibition zone (DIZ) (Staphylococcus aureus [2]) | MIC (Bacillus subtilis [3]) [µg/mL] | diameter of the inhibition zone (DIZ) (Escherichia coli) | percent hemolysis at 2000 µM [4] [%] | diameter of the inhibition zone (DIZ) (Candida albicans) | IC50 [5] [µg/mL] | inhibition [6] [%] | diameter of the inhibition zone (DIZ) (Klebsiella pneumoniae [7]) | MIC (Staphylococcus aureus [8]) [µg/mL] | MIC (Klebsiella pneumoniae [9]) [µg/mL]
1 | C/C(=N\NC(N)=S)c1nc(-c2ccccc2)[nH]c1C | <=4 mm | 16 mm | <=4 mm | 10 mm | 5 mm | 87.5 (≈ 320 µM) | <=4 mm | 2.45 | <=4 mm | 4.18 (≈ 15.3 µM) | 60.2 | 10 mm |  | 
2 | C/C(=N\NC(=O)CC#N)c1nc(-c2ccccc2)[nH]c1C | <=4 mm | <=4 mm | <=4 mm | <=4 mm | <=4 mm |  | <=4 mm | 3.65 | <=4 mm | 125 (≈ 445 µM) | 48.2 | <=4 mm |  | 
3 | CC1=NC(=N/N=C(\C)c2nc(-c3ccccc3)[nH]c2C)/S/C1=N\Nc1ccccc1 | <=4 mm | <=4 mm | <=4 mm | <=4 mm | <=4 mm |  | <=4 mm | 6.4 | <=4 mm | 20.2 (≈ 48.7 µM) | 44.4 | <=4 mm |  | 
4 | C/C(=N/NC(=O)c1cc2ccc(O)cc2oc1=N)c1nc(-c2ccccc2)[nH]c1C | <=4 mm | <=4 mm | <=4 mm | <=4 mm | <=4 mm |  | <=4 mm | 5.55 | <=4 mm | 150 (≈ 375 µM) | 4.56 | <=4 mm |  | 
5 | CC1=NC(=N/N=C(\C)c2nc(-c3ccccc3)[nH]c2C)/S/C1=N\Nc1ccc(Cl)cc1 | <=4 mm | <=4 mm | <=4 mm | <=4 mm | <=4 mm |  | <=4 mm | 1.7 | <=4 mm | 20.2 (≈ 45 µM) | 40.7 | <=4 mm |  | 
6 | C/C(=N\N=C1\N=C2N=c3ccccc3=NC2S1)c1nc(-c2ccccc2)[nH]c1C (centres undefined) | <=4 mm | <=4 mm | <=4 mm | <=4 mm | <=4 mm |  | <=4 mm | 1.1 | <=4 mm | 4.25 (≈ 10.6 µM) | 37.4 | <=4 mm |  | 
7 | C/C(=N\NC(=O)/C(C#N)=C\c1cn(-c2ccccc2)nc1-c1cccs1)c1nc(-c2ccccc2)[nH]c1C | <=4 mm | <=4 mm | <=4 mm | <=4 mm | <=4 mm |  | <=4 mm | 5.55 | <=4 mm | 125 (≈ 242 µM) | 34.6 | <=4 mm |  | 
8 | C/C(=N\N=C1\N=C(c2cc3ccccc3oc2=O)CS1)c1nc(-c2ccccc2)[nH]c1C | <=4 mm | <=4 mm | <=4 mm | <=4 mm | <=4 mm |  | <=4 mm | 2.5 | <=4 mm | 125 (≈ 283 µM) | 61.6 | <=4 mm |  | 
9 | C/C(=N\N=C1\NC(=O)/C(=C/c2ccc(F)cc2)S1)c1nc(-c2ccccc2)[nH]c1C | <=4 mm | <=4 mm | <=4 mm | <=4 mm | <=4 mm |  | <=4 mm | 1.4 | <=4 mm | 14.5 (≈ 34.6 µM) | 79.2 | <=4 mm |  | 
10 | C/C(=N\N=C1\NC(=O)CS1)c1nc(-c2ccccc2)[nH]c1C | <=4 mm | 16 mm | <=4 mm | <=4 mm | 16 mm | 43.8 (≈ 140 µM) | <=4 mm |  | <=4 mm |  |  | 16 mm | 43.8 (≈ 140 µM) | 21.9 (≈ 69.9 µM)
11 | C/C(=N\N=C1\N=C(c2ccccc2)CS1)c1nc(-c2ccccc2)[nH]c1C | 10 mm | 16 mm | <=4 mm | <=4 mm | 16 mm | 43.8 (≈ 117 µM) | 10 mm | 2.75 | <=4 mm | 19.5 (≈ 52.2 µM) | 79.3 | 10 mm | 29.1 (≈ 77.9 µM) | 

— ChEMBL document CHEMBL1770090, “Synthesis, antimicrobial, antioxidant, anti-hemolytic and cytotoxic evaluation of new imidazole-based heterocycles” (Eur J Med Chem, 2011)
